Laboratory results: ChEMBL document CHEMBL4765245 (Eur J Med Chem, 2020)
pIC50: −log10 of the molar value.

What was measured:
HeLa = test: Cytotoxicity against human HeLa cells assessed as reduction in cell viability incubated for 72 hrs measured by crystal violet based micro plate reader method; settings: hela, 72 h
How it was run: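 Two-day-old confluent HeLa Ohio monolayers exposed to half-log dilutions (100 μM downward) in 2% FCS medium for 72 h at 37 °C, 5% CO2. Cells fixed and stained with crystal violet/formalin, dye eluted with acidified citrate-ethanol, OD read at 550/630 nm. Viability expressed relative to six mock-treated controls; CC50 is the mean of at least 3 tests.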

Coxsackievirus B3 [1] = test: Antiviral activity against Coxsackievirus B3 Nancy infected in human HeLa cell line assessed as inhibition of virus-induced cytopathic effect measured after 48 hrs by crystal violet uptake assay; type: functional, organism-based
How it was run: (§1)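 HeLa Ohio monolayers, 2 days old and confluent, in MEM with 2% FCS. Serial half-log compound dilutions from 100 μM were added just before CVB3 infection. Activity was calculated per Pauwels against six cell and six virus controls; mean IC50 from ≥3 experiments.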

Coxsackievirus B3 [2] = test: Antiviral activity against wild type Coxsackievirus B3 97927 infected in human HeLa cell line assessed as inhibition of virus-induced cytopathic effect measured after 48 hrs by crystal violet uptake assay; type: functional, organism-based; settings: for pIC50: Enterovirus B, 97927, HeLa, 48 h, read-out: IC50
How it was run: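 Coxsackievirus B3 infection of 2-day-old HeLa Ohio monolayers in 2% FCS medium. Half-log dilutions from 100 μM added just before infection; guanidine hydrochloride served as positive control. Antiviral activity calculated per Pauwels; IC50 is the mean of at least 3 separate tests.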

Coxsackievirus B3 [3] = test: Antiviral activity against pleconaril-resistant Coxsackievirus B3 97927 11207M/I1092 mutant infected in human HeLa cell line assessed as inhibition of virus-induced cytopathic effect measured after 48 hrs by crystal violet uptake assay; type: functional, organism-based; how it was run: as §1
Coxsackievirus B3 [4] = test: Antiviral activity against pleconaril-resistant Coxsackievirus B3 97927 11207T/I1092 mutant infected in human HeLa cell line assessed as inhibition of virus-induced cytopathic effect measured after 48 hrs by crystal violet uptake assay; type: functional, organism-based; settings: read-out: IC50; how it was run: as §1
rhinovirus A2 = test: Antiviral activity against Rhinovirus A2 infected in human HeLa cell line assessed as inhibition of virus-induced cytopathic effect measured after 72 hrs by crystal violet uptake assay; type: functional, organism-based; settings: for pIC50: Rhinovirus A, HeLa, 72 h, read-out: IC50
How it was run: (§2)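 HeLa Ohio monolayers, 1 day old, in 2% FCS medium. Compound added as serial half-log dilutions from 100 μM immediately before rhinovirus infection. Activity calculated per Pauwels; IC50 is the mean of at least 3 experiments.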

rhinovirus B5 = test: Antiviral activity against Rhinovirus B5 infected in human HeLa cell line assessed as inhibition of virus-induced cytopathic effect measured after 72 hrs by crystal violet uptake assay; type: functional, organism-based; settings: for pIC50: Rhinovirus B, HeLa, 72 h, read-out: IC50
How it was run: as §2, with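 “infection. CPE read at 72 h by crystal violet staining, elution and OD 550/630 nm, with six cell and six virus controls per plate.” for “infection.”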

rhinovirus B14 = test: Antiviral activity against Rhinovirus B14 infected in human HeLa cell line assessed as inhibition of virus-induced cytopathic effect measured after 72 hrs by crystal violet uptake assay; type: functional, organism-based; settings: for pIC50: Rhinovirus B, HeLa, 72 h, read-out: IC50; how it was run: as §2

Compound	CC50 (HeLa) [µM]	IC50 (Coxsackievirus B3 [1])	pIC50 (Coxsackievirus B3 [2])	pIC50 (Coxsackievirus B3 [3])	pIC50 (Coxsackievirus B3 [4])	pIC50 (rhinovirus A2)	IC50 (rhinovirus B5)	pIC50 (rhinovirus B14)	IC50 (rhinovirus A2)	IC50 (Coxsackievirus B3 [2])	pIC50 (Coxsackievirus B3 [1]; Enterovirus B, Nancy, HeLa, 48 h, read-out: IC50)	pIC50 (rhinovirus B5)	IC50 (rhinovirus B14)
CCOC(=O)c1cc(CCCOc2ccc(-c3noc(C(F)(F)F)n3)cc2[N+](=O)[O-])on1	> 100	Not Active	6.83	6.74	5.40	4.32	Not Active	5.53	–	–	–	–	–
CCOC(=O)c1cc(CCCOc2ccc(-c3noc(C(F)(F)F)n3)cc2F)on1	60.2	Not Active	6.66	5.87	4.60	–	Not Active	6.30	Not Active	–	–	–	–
CCOC(=O)c1cc(CCCOc2ccc(-c3noc(C(F)(F)F)n3)cc2)on1	> 100	Not Active	6.13	5.18	4.37	–	Not Active	6.47	Not Active	–	–	–	–
COc1ccc(-c2cc(CCCOc3c(C)cc(-c4noc(C(F)(F)F)n4)cc3C)on2)cc1OC	41.9	–	–	–	–	5.68	–	5.56	–	Not Active	–	–	–
CN(C)C(=O)c1cc(CCCOc2ccc(-c3noc(C(F)(F)F)n3)cn2)on1	48.8	–	5.23	–	4.76	–	–	6.92	–	–	4.65	5.37	–
Cc1cc(-c2noc(C(F)(F)F)n2)cc(C)c1OCCCc1cc(-c2ccc(OC(F)(F)F)cc2)no1	> 100	–	–	–	–	–	–	–	Not Active	Not Active	–	–	–
CCOC(=O)c1cc(CCCOc2ccc(-c3noc(C(F)(F)F)n3)cc2OC)on1	> 100	Not Active	6.31	5.47	4.43	4.22	–	6.18	–	–	–	4.71	–
CCOC(=O)c1cc(CCCOc2ccc(-c3noc(C(F)(F)F)n3)cc2-n2cccc2)on1	57.3	Not Active	4.99	–	4.84	–	Not Active	–	Not Active	–	–	–	Not Active
CC(=O)Nc1cc(-c2noc(C(F)(F)F)n2)ccc1OCCCc1cc(C(=O)N(C)C)no1	> 100	Not Active	4.52	4.79	4.14	–	Not Active	4.74	Not Active	–	–	–	–
CCOC(=O)c1cc(CCCOc2ccc(-c3noc(C(F)(F)F)n3)cc2NC(C)=O)on1	> 100	Not Active	–	–	–	–	Not Active	–	Not Active	Not Active	–	–	Not Active
CN(C)C(=O)c1cc(CCCOc2ccc(-c3noc(C(F)(F)F)n3)cc2-n2cccc2)on1	21.2	Not Active	6.09	5.97	5.45	5.49	Not Active	5.13	–	–	–	–	–
CCOC(=O)c1cc(CCCOc2c(OC)cc(-c3noc(C(F)(F)F)n3)cc2[N+](=O)[O-])on1	> 100	Not Active	5.92	5.00	4.36	5.25	Not Active	5.57	–	–	–	–	–
CCOC(=O)c1cc(CCCOc2ccc(-c3noc(C(F)(F)F)n3)cc2/N=C/N(C)C)on1	> 100	Not Active	4.70	–	–	–	Not Active	4.53	Not Active	–	–	–	–
CCOC(=O)c1cc(CCCOc2ccc(-c3noc(C(F)(F)F)n3)cc2C(F)(F)F)on1	28.4	Not Active	7.52	8.00	5.98	5.31	Not Active	–	–	–	–	–	Not Active
CCOC(=O)c1cc(CCCOc2ccc(-c3noc(C(F)(F)F)n3)cc2N)on1	> 100	Not Active	4.70	–	–	–	Not Active	4.85	Not Active	–	–	–	–
